Compounds with a hit are over-represented: about 11% of the library has one in this group of screens.
M1 agonist: agonists of M1 muscarinic receptor | 64,000 tested, 3% active | B-score at 10 µM | CHO-M1 cells, Fluo-4 calcium fluorescence, agonist mode; hits give high values;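 active = fluorescence rise, raw or as B-score row- and column-corrected plate score, outside the 99.7% band of its plate's samples, either direction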
M1 antagonist: blocks the rat M1 muscarinic receptor response to acetylcholine. P08482. CHO-M1 cells, Fluo-4 calcium, ACh EC80 antagonist mode; hits give low values. B-score at 10 µM. 64,000 tested, 3.4% active. AID 628;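 active = calcium fluorescence response, raw or row-and-column corrected B-score, differing from the plate sample mean either way at a set confidence level, mostly lower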
Target sequence (P08482 whole entry, looked up): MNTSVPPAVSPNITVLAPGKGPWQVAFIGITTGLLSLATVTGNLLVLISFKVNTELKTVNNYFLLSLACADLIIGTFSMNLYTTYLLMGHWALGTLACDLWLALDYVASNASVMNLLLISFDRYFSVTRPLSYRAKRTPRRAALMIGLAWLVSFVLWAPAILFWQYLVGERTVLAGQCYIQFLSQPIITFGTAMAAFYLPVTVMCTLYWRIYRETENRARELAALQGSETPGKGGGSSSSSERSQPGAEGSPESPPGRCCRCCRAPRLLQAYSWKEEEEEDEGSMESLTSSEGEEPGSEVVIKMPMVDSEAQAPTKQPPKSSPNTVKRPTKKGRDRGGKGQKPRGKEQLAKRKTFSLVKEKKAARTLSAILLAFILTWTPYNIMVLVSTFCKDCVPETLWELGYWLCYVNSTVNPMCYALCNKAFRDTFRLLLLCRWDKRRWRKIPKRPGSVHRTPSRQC
D1 allo mod: allosteric modulators of human D1 dopamine receptor | P21728 | HEK293 D1, CRE-luciferase, dopamine EC30 potentiation; actives deviate in either direction | B-score at 10 µM | 58,000 tested, 5.9% active | AID 641;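 active = luminescence count or its row- and column-corrected plate score outside the 99.7% band of the plate's sample wells, on either side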
S1P3 ag: activates the human S1P3 receptor; AID 373; activation, % at 4.5 µM; 60,000 tested, 0.1% active; Q99500; S1P3 NFAT-BLA reporter cells, agonism, FRET ratio; relative to 1 µM S1P, basal subtracted;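 active = activation above the screen-wide mean plus 3 SD, cut at about 4.5% in these data, passing the limit was not always enough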
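Assay system: stable CHO line with human S1P3, Gα16, NFAT-BLA reporter; Detection: FRET β-lactamase substrate fluorescence, excitation 405 nm, 460/535 nm emission ratio, background-subtracted; Read-out: percent activation versus median 1 µM S1P response, basal-subtracted, per plate; Incubation: cells plated overnight, compound 4 h 37 °C, substrate 2 h RT.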
TNAP act mid DEA: activates human TNAP at intermediate phosphate acceptor concentration. AID 813. purified TNAP, CDP-star luminescence, 100 mM DEA, 30 min; hits give high values; scale: 0 levamisole-inhibited, 1 vehicle-only enzyme. 64,000 tested, under 10 active. P05186. activation factor at 20 µM;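 active = activation factor of at least 2 at 20 µM, relative to controls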
S1P1 ag-PAM: agonists and agonism potentiators of human S1P1 receptor. P21453. S1P1 CRE-bla cells, forskolin, beta-lactamase FRET, potentiator mode; S1P1 agonist co-added at EC20, 2 nM; 100% = saturating reference agonist, 0% = basal. activation, % at 9.5 µM. 56,000 tested, 0.57% active. AID 449;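 active = activation above a cutoff set at the mean activation of all tested compounds plus 3 SD, cut at about 54% in these data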;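 also: forskolin at 4 µM as EC80 and the EC20 agonist is SEW2871; 100% = SEW2871 at its EC100 plus forskolin at EC80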
D1 mod confirm: confirmation of human D1 dopamine receptor allosteric modulators; shares compounds with D1 allo mod; HEK293 D1 CRE-luciferase, dopamine EC30 potentiation; hits give high values; luminescence at 10 µM; 2,200 tested, 88% active;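 active = luminescence in either of two replicates above the same-plate mean plus 3 SD of the low-dose dopamine control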
D1 ag no DA: secondary test of D1 modulators: activity without dopamine; shares compounds with D1 allo mod; HEK293 D1 CRE-luciferase, luminescence, no dopamine; hits give high values; luminescence at 10 µM; 1,900 tested, 0.8% active; in the data active = luminescence above about 3900
Isoprot counter: counter-screen for D1 modulators: isoproterenol response in HEK293 cells | shares compounds with D1 allo mod | HEK293 D1 CRE-luciferase, isoproterenol EC30 counter-screen; hits give high values | luminescence at 10 µM | 2,200 tested, 63% active;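 active = luminescence in either replicate above plate mean of wells with a partly effective reference agonist dose plus 3 SD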;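 also: isoproterenol raises cAMP through native beta-adrenoceptor Gs so signal bypasses D1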
* hit, by the source's call; nt = no result given.

SMILES	M1 agonist	M1 antagonist	D1 allo mod	S1P3 ag	TNAP act mid DEA	S1P1 ag-PAM	D1 mod confirm	D1 ag no DA	Isoprot counter
COc1ccc(-c2csc3nc(C)n(-n4cccc4)c(=O)c23)cc1OC	0.67	0.12	4.9*	-1	1	-6	6784*	1784	2632
O=C(Nc1cccnc1)c1cnn2cccnc12	-0.53	0.00026	4.6*	-1	0.9	-16	7304*	1520	2820*
COc1ccc(CN2C(=O)c3cccnc3C2Nc2cc(Cl)c(OC)cc2OC)cc1 (stereo not given)	-0.88	-1.7	6.5*	0	0.9	3	10420*	nt	3872*
COc1cc(-c2nnc(SCC(=O)OC3CCCCC3)o2)cc(OC)c1OC	0.11	-0.008	2	-1	0.9	-18	nt	nt	nt
COC(=O)CCC(=O)Nc1ccc(NC(=O)CCC(=O)OC)cc1	-0.087	-0.76	-0.097	-1	0.9	-9	nt	nt	nt
OC(CN1CCOCC1)CN(c1ccccc1)c1ccccc1 (stereo not given)	-0.6	-0.071	-1.6	0	0.9	-14	nt	nt	nt
CCOC(=O)c1ccc(NC(=O)NC(C)C2CCCO2)cc1 (stereo not given)	-0.64	-0.2	-1	-1	1	2	nt	nt	nt
O=c1ccn(Cc2ccccc2)c(=O)n1Cc1ccccc1	-0.35	0.45	2.9*	0	0.9	nt	12736*	1644	3316*
Cc1nc(SCCO)c2oc3ccccc3c2n1	0.41	0.47	7.3*	-1	0.9	-57	10060*	nt	3700*
CC(C)Nc1nc(C#N)nc(NC(C)C)n1	0.059	0.36	11*	1	1	-37	12292*	nt	3804*
CCOc1ccccc1CNS(=O)(=O)c1ccc2[nH]c(=O)sc2c1	0.98	-0.71	-0.0013	0	0.9	10	nt	nt	nt
C=CCn1c(C(C)NC(=O)COC)nc2ccccc21 (stereo not given)	-0.13	0.48	5.4*	0	1	-9	5084	1624	2296
CCSc1oc(-c2ccco2)nc1S(=O)(=O)c1ccc(F)cc1	0.75	-0.53	4.6*	nt	0.9	nt	11820*	1660	3012
CN(C)C(=O)N1CCC(C(=O)NCc2ccc(F)cc2Cl)CC1	1.3	-0.27	3.9*	1	1	2	4732	1512	2396
CCCCC(=O)Nc1cccc(-c2nn3c(C)nnc3s2)c1	0.63	-1.1	0.26	6	0.8	0	nt	nt	nt
CCCCNC1C(CC)C(CCC)C(C#N)(C#N)C1(C#N)C#N (stereo not given)	-0.3	-0.28	-0.081	-1	1	35	nt	nt	nt
COc1ccc(C(=O)OCCNC(=O)c2c(Cl)nc3ccccn23)cc1	0.71	0.42	5.1*	0	1	-40	13996*	1764	3784*
OCCNc1nc2ccc(Cl)cc2[nH]1	-0.74	-0.84	-0.75	-1	0.9	nt	nt	nt	nt
COC(=O)C1=CN(C)C=C(C(=O)OC)C1c1ccsc1	-0.071	0.89	nt	1	0.9	-43	nt	nt	nt
OCC(CO)(CO)n1cnnn1	-0.32	-0.039	3.5*	0	0.9	-3	5960	1496	2520
CCOC(=O)c1[nH]c(C)c(C(=O)N2CCN(c3cccc(Cl)c3)CC2)c1C	-0.012	-0.0064	nt	0	1	13	nt	nt	nt
COc1cc(OC)c(-c2nn3c(C4CCCCC4)nnc3s2)cc1OC	0.041	-0.38	5.2*	0	0.9	-75	10724*	1788	6364*
COc1ccc(CC(NC(C)=O)C(=O)NC2CCN(c3nc(C)cc(C)c3C#N)CC2)c(OC)c1 (stereo not given)	-2.1	0.9	0.91	0	0.9	0	nt	nt	nt
O=C(CCn1c(=O)oc2ccccc21)Nc1cccc(Cl)c1	-1.3	-0.08	14*	-1	0.8	-10	6680	1488	2256
CCCCSc1c(C)c2cc3c(cc2[nH]c1=O)OCO3	-0.82	0.44	1.1	-1	0.9	nt	nt	nt	nt
SMILES	M1 agonist	M1 antagonist	D1 allo mod	S1P3 ag	TNAP act mid DEA	S1P1 ag-PAM	D1 mod confirm	D1 ag no DA	Isoprot counter
C=CCNc1sc(C(=O)C2CC2)c(N)c1C#N	0.31	0.48	19*	-4	0.9	-34	26736*	1716	4380*
Cc1nc(SCC(=O)O)c2oc3ccccc3c2n1	-0.57	0.046	1.4	0	0.9	-2	nt	nt	nt
Cc1c2c(nc3c(C(=O)NC4CCCCC4C)cnn13)CCCC2 (stereo not given)	0.18	0.27	8.2*	nt	0.9	nt	10904*	nt	5444*
COc1cccc(-n2nnnc2SCC(=O)c2cc(OC)ccc2OC)c1	nt	nt	4.2*	-2	0.9	2	4344	1632	3224
Cc1nn(-c2ccccc2)c2sc(C(=O)OCC(=O)N3CCCCC3)cc12	-1.1	0.31	0.93	5	1.1	-32	nt	nt	nt
CCOc1cc(S(=O)(=O)NCc2ccco2)c(OCC)cc1-n1cnnn1	1.1	-1	-0.49	0	1	-22	nt	nt	nt
O=C(CCn1cccc1)NCc1ccc(Cl)cc1	0.64	0.073	-0.47	0	0.9	0	nt	nt	nt
O=C(CN(Cc1ccccc1F)S(=O)(=O)c1ccc(Cl)cc1)NCCCO	-0.27	0.12	-0.56	-1	1	-14	nt	nt	nt
CCSc1ncnc2c1oc1ccccc12	-0.01	0.064	12*	-1	0.9	-16	11660*	1868	3360*
Cc1ccc(S(=O)(=O)N2CCN(C(=O)COC(=O)c3cc(C)oc3C)CC2)cc1	-0.14	0.38	4.3*	0	0.9	11	6052*	1764	2676
CC(=O)Nc1ccc(OCC(O)CN2CCN(c3cc(Cl)ccc3C)CC2)cc1 (stereo not given)	-0.37	-2.6	0.036	0	1	0	nt	nt	nt
O=C(COc1ccc(Cl)cc1Cl)NC1CCSC1=O (stereo not given)	0.49	0.8	-0.0067	0	0.9	0	nt	nt	nt
Cc1cc(C(=O)Nc2ccc(C(=O)O)cc2)c(-c2ccccc2)o1	0.16	0.68	2.5*	-1	1	-15	7724*	1596	3056*
COc1ccccc1CNC(=O)c1ccc(NS(=O)(=O)c2c(C)noc2C)cc1	-0.22	-0.25	4.2*	0	0.9	-7	6660*	1648	2340
